Source: ChEMBL document CHEMBL1146549, “Five new cassane diterpenes from Myrospermum frutescens with activity against Trypanosoma cruzi” (J Nat Prod, 2003)

Experiments:
Trypanosoma cruzi [1] = test: Antitrypanosomal activity against Trypanosoma cruzi Tulahuen clone C4 trypomastigotes in HFF after 7 days by beta-galactosidase reporter gene assay; format: functional, organism-based; conditions: 168 h
Procedure, shortened: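 HFF seeded at 1 × 10^3/well in RPMI-1640 without phenol red plus 10% fetal calf serum, overnight. βGal-expressing trypomastigotes added at 1 × 10^3/well, overnight, then serial dilutions (final 50, 10, 2 µg/mL). DMSO ≤0.1% final; vehicle control. Read at 7 days post-infection: CPRG 100 µM, Nonidet P-40 0.1% final, 4-6 h at 37 °C, OD 570 nm. Duplicates, ≥3 experiments, SD.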

Trypanosoma cruzi [2] = test: Antitrypanosomal activity against Trypanosoma cruzi epimastigotes after 3 days; format: functional, organism-based; conditions: 72 h
Procedure, shortened: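 Recombinant epimastigotes grown in LIT medium with 10% calf serum at 28 °C, seeded at 1 × 10^5/mL with test compounds. After 3 days, CPRG and Nonidet P-40 added as in the intracellular assay, OD 570 nm. Amphotericin B as positive control. IC50 derived as in the intracellular assay.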

[3] = Ratio of IC50 for HFF to IC50 for Trypanosoma cruzi epimastigotes
HFF = test: Cytotoxicity against HFF after 3 days by MTT assay; format: cell-based; conditions: Homo sapiens, 72 h
Procedure, shortened: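 Primary human foreskin fibroblasts adhered to 96-well plates, exposed to compounds, and viability assessed by MTT reduction after 3 days at 37 °C in CO2. IC50 derived as in the intracellular assay.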

[4] = Ratio of IC50 for HFF to IC50 for Trypanosoma cruzi Tulahuen clone C4 trypomastigotes

IC50 (Trypanosoma cruzi [1]) [µM]	IC50 (Trypanosoma cruzi [2]) [µM]	Structure (SMILES)	Ratio IC50 [3]	IC50 (HFF) [µM]	Ratio IC50 [4]
11		CC1CS(=O)(=O)CCN1/N=C/c1ccc([N+](=O)[O-])o1 (stereo not given) [NIFURTIMOX]			
25.9	11.5	C=CC1=C(C)[C@@H]2C[C@@H](O)[C@H]3[C@](C)(COC(C)=O)CCC[C@]3(C)[C@H]2CC1	10	118	
17.4	48.6	C=CC1=C(C)[C@@H]2CC[C@H]3[C@](C)(CO)CCC[C@]3(C)[C@H]2CC1		149	9
	36	C=CC1=C(C)[C@@H]2CC(=O)[C@H]3[C@](C)(CO)CCC[C@]3(C)[C@H]2CC1			
	104	C=CC1=C(C)[C@@H]2CC[C@H]3[C@@](COC(C)=O)(C(=O)O)CCC[C@]3(C)[C@H]2CC1			
	59	C=CC1=C(C)[C@@H]2C[C@@H](OC(C)=O)[C@H]3[C@](C)(COC(C)=O)CCC[C@]3(C)[C@H]2CC1			
16.6	56	C=CC1=C(C)[C@@H]2C[C@@H](O)[C@H]3[C@](C)(CO)CCC[C@]3(C)[C@H]2CC1		148	9
	1	C[C@@H]1[C@H](O)[C@@H](C)/C=C/C=C/C=C/C=C/C=C/C=C/C=C/[C@H](O[C@@H]2O[C@H](C)[C@@H](O)[C@H](N)[C@@H]2O)C[C@@H]2O[C@](O)(C[C@@H](O)C[C@@H](O)[C@H](O)CC[C@@H](O)C[C@@H](O)CC(=O)O[C@H]1C)C[C@H](O)[C@H]2C(=O)O [AMPHOTERICIN B]			
35.8	16.5	C=C[C@@]1(O)CC[C@H]2[C@@H](C[C@@H](O)[C@H]3[C@](C)(COC(C)=O)CCC[C@]23C)C1=C		124	
